Inconclusive results are not listed.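 The calls were made as follows, unless noted: active = RAM network inhibition above 8.4% in each of two replicates, 3 SD over the compound average; inconclusive = above 8.4% inhibition in only one replicate; inactive = 8.4% inhibition or less in each replicate.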
Assays:
[1] = OD615 S. cerevisiae growth inhibition, permissive medium, pilot counter-assay, permissive growth control for S. cerevisiae lifespan shortening project (AID 705;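 active = growth inhibition above 25% in both replicates, a cutoff set 3 SD above the mean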); conditions: OD615, 24 h, at 10 µM, stronger effect = higher value
Procedure, shortened: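 Timing: 24 h exposure, 30 °C / Material: Saccharomyces cerevisiae strain carrying genetically modified DeaD replicative-lifespan system / Signal: OD at 615 nm / Compound: 10 µM single dose, 0.25% DMSO / Medium: SC raffinose/galactose permissive medium / Evaluation: reduction in yeast growth (OD615)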

[2] = Restrictive medium S. cerevisiae growth inhibition, OD615, pilot screen of yeast lifespan reduction project, restrictive growth control (AID 706;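 active = growth inhibition above a set limit, 3 SD over mean compound inhibition, in both replicates, cut at about 43% in these data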;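 also: modified DeaD lifespan yeast strain shifted to restrictive glucose medium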); conditions: OD615, 48 h, at 10 µM, stronger effect = higher value
Procedure, shortened: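 System: Engineered S. cerevisiae DeaD strain | Detection: OD615 | Buffer or medium: CSMM-D glucose medium | Doses: 10 µM compound, 0.25% DMSO | Timing: 4 h pre-growth plus 48 h compound exposure, 30 °C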

[3] = viability gain of MRP-1-high H69AR cells under doxorubicin, pilot screen, MRP-1 activator project, CellTiter-Glo, duplicate (AID 807;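 active = viability increase at or above a cutoff of the median across tested compounds plus 3 SD, cut at about 8.5% in these data, passing the limit was not always enough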;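 also: compound pretreatment 18-22 h then 72 h combined with doxorubicin; 0% = doxorubicin alone and 100% = vehicle without doxorubicin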); conditions: H69AR viability with doxorubicin, CellTiter-Glo luminescence; at 10 µM; stronger effect = higher value
[4] = growth suppression of beta-catenin knockout HCT116, pilot screen, human colon tumor cells (AID 823;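 active = cell viability at or below a set limit in both duplicate runs, the limit being the all-compound median minus 4 SD, cut at about 23% in these data, passing the limit was not always enough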;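 also: 0% = wells killed by 20 µM Hyamine and 100% = untreated DMSO cell wells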); conditions: CellTiter-Glo, 60 h, at 10 µM, stronger effect = lower value
[5] = growth suppression of PTEN-deleted HCT116, pilot screen, cell-based, HCT116 clonal line, CellTiter-Glo (AID 824;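 active = viability at or below 27.92% in each of two runs, the all-compound median minus 4 SD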;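 also: 0% = 20 µM Hyamine control and 100% = vehicle cell control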); conditions: 60 h, at 10 µM, stronger effect = lower value
[6] = inhibitors of the yeast RAM network, pilot screen, dse1pr::URA3 reporter, 5-FOA selection (AID 869;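 active = inhibition over a set limit, the all-compound mean plus 3 SD, in both replicate runs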;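 also: 0% = DMSO wells with no growth and 100% = 10 µM 1-NA-PP1 with full growth; RAM network block rescues cells from 5-FOA so hits raise OD615 growth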); conditions: S. cerevisiae dse1pr::URA3 5-FOA growth, OD615, 2 d; at 10 µM; stronger effect = higher value; strain carries analog-sensitive mutant Cbk1 kinase
[7] = RAM signaling pathway blockade in yeast – S. cerevisiae, Pdr1DBD-CYC8 efflux-inhibited sensitized strain, primary screen (AID 1298);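 also: 0% = DMSO untreated cells without growth and 100% = 10 µM 1-NA-PP1 full growth; higher means more yeast growth rescued from 5-FOA killing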; conditions: S. cerevisiae cbk1-as DSE1-URA3 strain, 5-FOA growth OD615, 2 d; at 50 µM; stronger effect = higher value

O=C(C1CCCN(c2nnc(-n3cccc3)s2)C1)N1CCN(c2ccccc2)CC1 (stereo not drawn)
inactive: growth inhibition [1] -4% | growth inhibition [2] -4.55% | viability increase [3] -1.11% | viability [4] 88.9% | viability [5] 86.5% | inhibition [6] 0.485% | RAM network inhibition [7] 1.12%

Cc1nccn1-c1ncnc2sc3c(c12)CCCC3
inactive: growth inhibition [1] -7.46% | growth inhibition [2] 0.84% | viability increase [3] -3.49% | viability [4] 95.3% | viability [5] 93.5% | inhibition [6] 1.15% | RAM network inhibition [7] 2.86%

O=C(CCc1nc2ccccc2[nH]1)N1CCN(C(=O)c2ccco2)CC1
inactive: growth inhibition [1] -9.21% | growth inhibition [2] -5.44% | viability increase [3] -0.98% | viability [4] 101% | viability [5] 96.7% | inhibition [6] 0.87% | RAM network inhibition [7] 1.88%

CCOC(=O)CNC(=O)CSc1nnc(Cn2c(=O)sc3ccccc32)n1C
inactive: growth inhibition [1] -6.96% | growth inhibition [2] 6.85% | viability increase [3] -1.45% | viability [4] 108% | viability [5] 98% | inhibition [6] 0.83% | RAM network inhibition [7] 3.34%

COc1ccccc1N1C(=O)C2CC=CC(C)C2C1=O (stereo not drawn)
inactive: growth inhibition [1] -0.615% | growth inhibition [2] 2.32% | viability increase [3] -0.91% | viability [4] 89.4% | viability [5] 94% | inhibition [6] 0.52% | RAM network inhibition [7] 2.25%

CSC(=NS(=O)(=O)c1ccc(C)cc1)SC
inactive: growth inhibition [1] -11% | growth inhibition [2] -20.2% | viability increase [3] -1.03% | viability [4] 94.6% | viability [5] 93.1% | inhibition [6] 2.02% | RAM network inhibition [7] 4.14%

O=C(CSc1nnc(Cc2cc(=O)[nH]c(=O)[nH]2)n1-c1ccc(F)cc1)N1CCCCC1
inactive: growth inhibition [1] -4.41% | growth inhibition [2] 1.35% | viability increase [3] -0.28% | viability [4] 104% | viability [5] 105% | inhibition [6] 0.87% | RAM network inhibition [7] 2.55%

CC(=O)N1CCc2cc(C(=O)CN3CCC(C)CC3)ccc21
inactive: growth inhibition [1] -5.91% | growth inhibition [2] -4.73% | viability increase [3] -2.46% | viability [4] 104% | viability [5] 93.6% | inhibition [6] 1.56% | RAM network inhibition [7] 7.51%

COc1ccc(N2CC(C(=O)Nc3ccc(S(=O)(=O)Nc4nc(C)cc(C)n4)cc3)CC2=O)cc1 (stereo not drawn)
inactive: growth inhibition [1] -8.26% | growth inhibition [2] -7.87% | viability increase [3] -1.39% | viability [4] 100% | viability [5] 91.4% | inhibition [6] 1% | RAM network inhibition [7] 2.5%

COc1ccc(Nc2cc(C)nc3nc(C)nn23)c(OC)c1
inactive: growth inhibition [1] -2.91% | growth inhibition [2] 4.67% | viability increase [3] -1.65% | viability [4] 109% | viability [5] 106% | inhibition [6] 0.83% | RAM network inhibition [7] 0.32%

Cc1cc(C(F)(F)F)nc(NCc2ccc(F)cc2)n1
inactive: growth inhibition [1] -1.39% | growth inhibition [2] -13% | viability increase [3] -1.57% | viability [4] 90.5% | viability [5] 86.7% | inhibition [6] 1.39% | RAM network inhibition [7] 0.79%

C/C(=C\C(=O)c1ccc(C)cc1)Nc1cccc(O)c1
inactive: growth inhibition [1] 4.13% | growth inhibition [2] -2.96% | viability increase [3] -4.74% | viability [4] 99.2% | viability [5] 92.8% | inhibition [6] 2.13% | RAM network inhibition [7] -0.26%

O=C1c2oc3ccccc3c(=O)c2C(c2cccc(O)c2)N1c1ccccn1 (stereo not drawn)
inactive: growth inhibition [1] -7.62% | growth inhibition [2] -6.25% | viability increase [3] -0.37% | viability [4] 82.2% | viability [5] 79.6% | inhibition [6] 1.85% | RAM network inhibition [7] -0.1%

CCOC(=O)c1sc(NCCNc2nc(C)c(C(=O)OCC)s2)nc1C
inactive: growth inhibition [1] 2.36% | growth inhibition [2] -21.8% | viability increase [3] -3.12% | viability [4] 94.1% | viability [5] 89% | inhibition [6] 0.595% | RAM network inhibition [7] 5.86%

Cc1cccc(CCNC(=O)C2CCC(CNc3c(N4CCCC4)c(=O)c3=O)CC2)c1 (stereo not drawn)
inactive: growth inhibition [1] -6.65% | growth inhibition [2] -3.19% | viability increase [3] -1.92% | viability [4] 99.4% | viability [5] 91.2% | inhibition [6] 1.26% | RAM network inhibition [7] 4.72%

Cc1onc(-c2ccccc2Cl)c1C(=O)NCc1ccc2c(c1)cc(C)n2C
inactive: growth inhibition [1] -6.07% | growth inhibition [2] -12.7% | viability increase [3] -3.02% | viability [4] 95.5% | viability [5] 84.6% | inhibition [6] 1.93% | RAM network inhibition [7] 5.14%

Nc1ccccc1SCc1cn2cccnc2n1
inactive: growth inhibition [1] 1.29% | growth inhibition [2] 12% | viability increase [3] -2.43% | viability [4] 109% | viability [5] 98% | inhibition [6] 2.13% | RAM network inhibition [7] 3.55%

Cn1c(Cn2c(=O)sc3ccccc32)nnc1SCC(=O)NCc1ccccc1
inactive: growth inhibition [1] -10.1% | growth inhibition [2] -7.48% | viability increase [3] -0.73% | viability [4] 99% | viability [5] 102% | inhibition [6] 3.87% | RAM network inhibition [7] 4.44%

CCOC(=O)c1csc(NC(=O)c2ccccc2)n1
inactive: growth inhibition [1] -6.33% | growth inhibition [2] 0.485% | viability increase [3] 4.7% | viability [4] 101% | viability [5] 99.7% | inhibition [6] 0.115% | RAM network inhibition [7] -2.57%

CCOC(=O)CNC(=O)c1c2c(nc3ccccc13)CCCC2
inactive: growth inhibition [1] -6.83% | growth inhibition [2] -1.75% | viability increase [3] -5.37% | viability [4] 95.4% | viability [5] 88.2% | inhibition [6] 2.68% | RAM network inhibition [7] 5.74%

CCOc1ccc(NC(=O)N(C2CCCCC2)C2CCN(C(C)=O)CC2)cc1
inactive: growth inhibition [1] -8.37% | growth inhibition [2] 6.87% | viability increase [3] -0.8% | viability [4] 102% | viability [5] 100% | inhibition [6] 0.795% | RAM network inhibition [7] 3.05%

CCP(=O)(c1ccccc1)C(C)(C)O (stereo not drawn)
inactive: growth inhibition [1] 6.37% | growth inhibition [2] -8.84% | viability increase [3] -2.44% | viability [4] 104% | viability [5] 93.9% | inhibition [6] 1.48% | RAM network inhibition [7] -0.68%

CC1Cn2c(COc3ccccc3)nnc2S1 (stereo not drawn)
inactive: growth inhibition [1] -8.31% | growth inhibition [2] 6.73% | viability increase [3] -0.25% | viability [4] 102% | viability [5] 94.1% | inhibition [6] 0.645% | RAM network inhibition [7] 4%

O=C1c2ccccc2C(Nc2ccc3c(c2)OCCO3)N1Cc1ccccc1 (stereo not drawn)
inactive: growth inhibition [1] -4.61% | growth inhibition [2] 8.43% | viability increase [3] -1.12% | viability [4] 88.7% | viability [5] 80.9% | inhibition [6] 0.61% | RAM network inhibition [7] 2.3%

Source: PubChem BioAssay
